Most compounds without a hit are left out; they make up all but 11% or so of the library.
D1 mod: D1 dopamine receptor (human) allosteric modulation. P21728. B-score at 10 µM. 58,000 tested, 5.9% active. HEK293 D1, CRE-luciferase, dopamine EC30 potentiation; actives deviate in either direction;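 active = luminescence count or its row- and column-corrected plate score outside the 99.7% band of the plate's sample wells, on either side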
S1P3 ag: activates the human S1P3 receptor; activation, % at 4.5 µM; 60,000 tested, 0.1% active; S1P3 NFAT-BLA reporter cells, agonism, FRET ratio; relative to 1 µM S1P, basal subtracted; Q99500;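 active = activation above the screen-wide mean plus 3 SD, cut at about 4.5% in these data, passing the limit was not always enough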
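Assay system: CHO cells stably expressing human S1P3, Gα16 and NFAT-β-lactamase reporter. Timing: overnight plating, 4 h compound 37 °C, 2 h substrate RT. Signal: β-lactamase FRET emission ratio 460/535 nm. Measure: percent activation versus median 1 µM S1P response, basal-subtracted, per plate. Repeats: primary screen single test, confirmation screen in triplicate.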
M1 ag: M1 muscarinic receptor agonism; B-score at 10 µM; CHO-M1 cells, Fluo-4 calcium fluorescence, agonist mode; stronger effect = higher value; 64,000 tested, 3% active; AID 626;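 active = fluorescence rise, raw or as B-score row- and column-corrected plate score, outside the 99.7% band of its plate's samples, either direction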
S1P1 ag-PAM: S1P1 (human) agonism or agonism potentiation; S1P1 CRE-bla cells, forskolin, beta-lactamase FRET, potentiator mode; S1P1 agonist co-added at EC20, 2 nM; 100% = saturating reference agonist, 0% = basal; activation, % at 9.5 µM; 56,000 tested, 0.57% active;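 active = activation above a cutoff set at the mean activation of all tested compounds plus 3 SD, cut at about 54% in these data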;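 also: forskolin at 4 µM as EC80 and the EC20 agonist is SEW2871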
M1 antagonist: blocks the rat M1 muscarinic receptor response to acetylcholine. CHO-M1 cells, Fluo-4 calcium, ACh EC80 antagonist mode; stronger effect = lower value. B-score at 10 µM. 64,000 tested, 3.4% active. AID 628;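 active = calcium fluorescence response, raw or row-and-column corrected B-score, differing from the plate sample mean either way at a set confidence level, mostly lower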
M1 ag confirm: confirmation of rat M1 muscarinic receptor agonists | shares compounds with M1 ag | CHO-M1 cells, Fluo-4 calcium fluorescence, agonist mode; actives lie on both sides | fluorescence change (max-min) at 10 µM | 1,700 tested, 19% active | AID 1488;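 active = fluorescence change differs from the solvent-only DMSO control mean at a set confidence level in both duplicate runs; inconclusive = differs from solvent-only control mean in just one of two runs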;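 also: an EC20 dose of acetylcholine follows compound addition during the same imaging run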
M4 agonist ctr: rat M4 muscarinic agonism, M1 counter-screen; shares compounds with M1 ag; CHO M4/Gqi5 cells, Fluo-4 calcium fluorescence, agonist mode; actives lie on both sides; fluorescence change (max-min) at 10 µM; 1,700 tested, 9% active;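 active = fluorescence change differing from the plate's solvent-only control wells at 99.7% confidence in both duplicates, whether higher or lower; inconclusive = differs from solvent controls in only one of two duplicates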
Target sequence (P08485 whole entry, looked up): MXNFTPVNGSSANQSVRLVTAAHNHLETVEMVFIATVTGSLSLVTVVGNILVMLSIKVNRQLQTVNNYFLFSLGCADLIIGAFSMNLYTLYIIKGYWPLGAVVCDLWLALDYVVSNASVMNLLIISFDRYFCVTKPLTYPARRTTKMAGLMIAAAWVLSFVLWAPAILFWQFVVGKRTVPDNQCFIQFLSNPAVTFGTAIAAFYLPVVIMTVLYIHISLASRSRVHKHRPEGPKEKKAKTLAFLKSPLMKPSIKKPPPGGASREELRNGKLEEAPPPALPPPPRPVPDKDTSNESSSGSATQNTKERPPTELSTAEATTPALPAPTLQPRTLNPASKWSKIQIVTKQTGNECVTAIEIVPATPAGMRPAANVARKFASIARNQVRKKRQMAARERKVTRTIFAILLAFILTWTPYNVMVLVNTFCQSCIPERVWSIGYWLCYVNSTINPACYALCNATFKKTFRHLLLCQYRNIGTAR
Numbers stand for hits; n = inactive; u = inconclusive; x = no result shown.

SMILES	D1 mod	S1P3 ag	M1 ag	S1P1 ag-PAM	M1 antagonist	M1 ag confirm	M4 agonist ctr
COc1ccc(C2C(C#N)=C(N)SC(N)=C2C#N)cc1OC	x	n	38	n	n	n	n
Cc1nc2ccc(NC(=O)c3ccc(S(=O)(=O)N4CCOCC4)cc3)cc2s1	n	x	n	x	n	x	x
CC(=O)N1CCc2cc(S(=O)(=O)CCC(=O)Nc3c(C)n(C)n(-c4ccccc4)c3=O)ccc21	n	n	8.6	n	n	u	n
O=S(=O)(c1cccc(S(=O)(=O)N2CCC(N3CCCCC3)CC2)c1)N1CCOCC1	n	x	5.9	x	n	n	n
CS(=O)(=O)N1CCc2cc(C(=O)OCC(=O)c3ccccc3)ccc21	n	x	n	x	n	x	x
Cn1c(=O)c2c(nc(SCC(=O)N3CCc4ccccc43)n2Cc2ccccc2)n(C)c1=O	n	n	n	n	n	x	x
CCCCN(C)Cc1c(O)ccc2c(-c3ccccc3)cc(=O)oc12	x	n	8.2	n	-3.8	n	n
CCOc1cccc(C(=O)Nc2cccc(-c3nc4ncccc4o3)c2C)c1	n	n	4.2	x	n	u	-80
CCn1c(CSc2nc3ccccc3s2)nc2ccccc21	n	x	x	x	x	x	x
CCCCCCOC(=O)C(C#N)c1nc2ccccc2nc1N1CCN(CC)CC1 (stereo not given)	-4.1	n	4.1	n	n	n	n
C/C(=C\C(=O)c1ccc(C)cc1)Nc1cccc(O)c1	n	n	n	n	n	x	x
Cn1c(C(=O)NC2CCCC2)cc2c(=O)n(C)c3ccccc3c21	n	n	4.1	n	n	-39	n
COc1ccc(C2(C(=O)NCCCN(C)C)CCOCC2)cc1	n	n	n	n	n	x	x
O=C1c2ccccc2C(Nc2ccc(F)cc2F)N1CCN1CCOCC1 (stereo not given)	n	n	n	n	n	x	x
O=C(c1ncc[nH]1)c1ccco1	n	n	3.55	n	n	n	n
O=C(CSc1n[nH]c(=O)n1C1CC1)Nc1cc(Cl)ccc1Oc1ccccc1	n	n	6.89	n	-2.73	n	n
CCC(C)(C)n1nnnc1CN(Cc1cc2cc(OC)ccc2[nH]c1=O)C1CCCC1	x	n	2.6	n	n	n	n
COc1ccc2oc(-c3ccccc3)c(C(=O)N3CCOCC3)c2c1	n	n	4	n	n	n	n
CCOC(=O)c1c(NC(=O)COC(=O)c2c(C)noc2C)sc2c1CCC2	n	n	n	n	n	x	x
CCN(CC)CC(=O)n1c2c(c3ccccc31)CCCC2	n	n	n	n	n	x	x
O=c1[nH]c2cc3c(cc2cc1CN(Cc1nnnn1CC1CCCO1)C1CCCCC1)OCO3 (stereo not given)	x	n	3.6	n	n	93	u
COc1ccc(Cc2nnc(SCC(=O)NCC3CCCO3)o2)cc1 (stereo not given)	n	x	n	x	n	x	x
COc1ccc(N=c2oc3c(OC)cccc3cc2C(=O)NCc2ccco2)c(OC)c1	n	n	n	n	n	x	x
CCOC(=O)N1CCC2(CC1)C(C(=O)C13CC4CC(CC(C4)C1)C3)C2(C#N)C#N (stereo not given)	x	n	n	n	n	x	x
Cc1cc(C)c(N2CCN(S(=O)(=O)N3CCCCCC3)CC2)c(C)c1	n	n	n	n	n	x	x
SMILES	D1 mod	S1P3 ag	M1 ag	S1P1 ag-PAM	M1 antagonist	M1 ag confirm	M4 agonist ctr
COC(=O)c1cc2c(=O)n3ccccc3nc2n(Cc2cccnc2)c1=N	n	n	n	x	n	x	x
Cn1c(=O)[nH]c2cc(Cl)cnc21	x	n	9.08	n	n	n	n
CCCCCn1c(CCNC(=O)c2cccs2)nc2ccccc21	x	x	11	x	n	-30	n
CC1CCCCN1S(=O)(=O)c1ccc(C(=O)Nc2nnc(-c3ccccc3Cl)o2)cc1 (stereo not given)	n	n	-2.5	n	n	u	n
CC1(C)Cc2c(C#N)c(SCCOc3ccccc3)nc(N3CCOCC3)c2CO1	x	n	4.13	n	n	n	u
N#Cc1ccc(N2CCN(C(=O)c3cccc(F)c3)CC2)c(F)c1	n	n	n	n	n	x	x
Clc1ccc(OCCN2CCN(c3ncnc4sccc34)CC2)cc1	n	n	4.46	115.3	-3.26	n	n
